One may read the ED50 as the dose that gives a 50% effect, or the effect in half of the subjects. For orientation: IC50 means the concentration that gives 50% inhibition. A lower IC50 goes with greater potency in that assay.

9 molecules from ChEMBL document CHEMBL1135746, “Structure-activity relationships of the antimalarial agent artemisinin. 7. Direct modification of (+)-artemisinin and in vivo antimalarial screening of new, potential preclinical antimalarial candidates” (J Med Chem, 2002) can be followed below.

Structures are written as SMILES. Converted amounts (≈) assume the structure as drawn. “And” between values parts separate entries of the source, which are not always exact repeats. Identical values can stand only once. The source made the active and inactive calls. The calls are words filed in the database; no cut-off is given here.

Test [1] concerns Plasmodium yoelii. The experiment in a line: Percent suppression of Plasmodium […] NS infection in mice (Mus musculus) malaria model after 10 mg/kg peroral dose. Particulars: route oral. Type of test: functional.
For test [2], the system named is Plasmodium berghei. The experiment in a line: Effective dose against Plasmodium berghei N in mice (Mus musculus) malaria model after peroral administration. Particulars: po. Type of test: functional.
Test [3] concerns Plasmodium falciparum. The experiment in a line: Inhibitory activity against Plasmodium falciparum D6. The class given is functional, organism-based. The essentials: (§1)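 Parasitized human red blood cells were used in short-term microtitre cultures. Compounds were dissolved in DMSO and diluted 400-fold in culture medium with plasma, giving a starting concentration of at least 12 500 ng/mL. Activity was measured as inhibition of parasite uptake of a radiolabelled nucleic acid precursor.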

Test [4] deals with Plasmodium yoelii. The experiment in a line: Effective dose against Plasmodium yoelii NS after 10 mg/kg peroral dose in mice (Mus musculus) malaria model; Not active. Type of test: functional, organism-based. Also on record: dose 10 mg/kg.
Test [5] deals with Plasmodium falciparum. Put plainly: Inhibitory activity against Plasmodium falciparum W2. Type of test: functional, organism-based. A digest of the protocol: as §1
Test [6] relates to Plasmodium berghei. Put plainly: Percent suppression of Plasmodium berghei N infection in mice (Mus musculus) malaria model after peroral dose. Type of test: functional.
Test [7] has as its system Plasmodium berghei. Put plainly: Antimalarial activity in Plasmodium berghei infected mice (Mus musculus) at 128 mg/kg/day peroral dose. The class given is functional. Particulars: route oral. A digest of the protocol: (§2)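 CD-1 mice (16-18 g), quarantined 2 weeks, then infected with P. berghei (Thompson test). Treatment was given on days 3-5 postinfection. Subcutaneous dosing was a single injection; oral dosing was by gavage of a peanut-oil suspension. Groups of 5 mice were used. Survival was scored out of 5 and parasitemia was followed up to 60 days postinfection.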

Test [8] relates to Plasmodium berghei. The experiment in a line: Antimalarial activity in Plasmodium berghei infected mice (Mus musculus) at 8 mg/kg/day subcutaneous dose. Type of test: functional. A digest of the protocol: as §2
The test system of test [9] is Plasmodium berghei. The experiment in a line: Antimalarial activity in Plasmodium berghei infected mice (Mus musculus) at 32 mg/kg/day peroral dose. Type of test: functional. The note with it: route oral. The essentials: as §2
Test [10] relates to Plasmodium berghei. Put plainly: Antimalarial activity in Plasmodium berghei infected mice (Mus musculus) after 128 mg/kg/day subcutaneous dose. Type of test: functional. The essentials:
as §2

Test [11] relates to Plasmodium berghei. Put plainly: Antimalarial activity in Plasmodium berghei infected mice (Mus musculus) at 8 mg/kg/day peroral dose. The class given is functional. The note with it: route oral. A digest of the protocol:
as §2

The test system of test [12] is Plasmodium berghei. Put plainly: Antimalarial activity in Plasmodium berghei infected mice (Mus musculus) at 32 mg/kg/day subcutaneous dose. Type of test: functional. The essentials: as §2
In test [13] the test system is Plasmodium berghei. Put plainly: Effective dose ED50 against Plasmodium berghei N in mice (Mus musculus) malaria model after subcutaneous administration. Type of test: functional.
The subject of test [14] is Plasmodium berghei. Put plainly: (§3) Effective dose ED90 against Plasmodium berghei N in mice (Mus musculus) malaria model after peroral administration. The class given is functional. The note with it: po.
For test [15], the system named is Plasmodium yoelii. The experiment in a line: Effective dose after oral administration against Plasmodium yoelii sspNS for 90%inhibition in presence of DMSO. The class given is functional.
The test system of test [16] is Plasmodium yoelii. Put plainly: Effective dose after oral administration against Plasmodium yoelii sspNS for 50%inhibition in presence of DMSO. Type of test: functional.
For test [17], the system named is Plasmodium yoelii. Put plainly: Effective subcutaneous dose ED50 in SSV against Plasmodium yoelii sspNS. Type of test: functional. Particulars: sc.
The subject of test [18] is Plasmodium berghei. Put plainly: (§4) Effective dose ED90 against Plasmodium berghei N in mice (Mus musculus) malaria model after subcutaneous administration. Type of test: functional. The note with it: Plasmodium berghei, sc; read-out: ED90.
For test [19], the system named is Plasmodium falciparum. Put plainly: Inhibitory activity against Plasmodium falciparum K1. The class given is functional, organism-based.
Test [20] deals with Plasmodium yoelii. The experiment in a line: Effective subcutaneous dose ED90 in SSV against Plasmodium yoelii sspNS. The class given is functional. Particulars: sc.
Test [21] deals with Plasmodium berghei. Put plainly: Effective dose ED50 against Plasmodium berghei N in mice (Mus musculus) malaria model after peroral administration. The class given is functional.
Test [22] has as its system Plasmodium yoelii. Put plainly: Effective oral dose ED90 in DMSO against Plasmodium yoelii sspNS. Type of test: functional.
Test [23] concerns Plasmodium yoelii. Put plainly: Effective dose ED50 against Plasmodium yoelii sspNS in presence of SSV. The class given is functional.
Test [24] deals with Plasmodium yoelii. The experiment in a line: Effective oral dose ED90 in SSV against Plasmodium yoelii sspNS. The class given is functional.
In test [25] the test system is Plasmodium yoelii. Put plainly: Effective oral dose ED50 in DMSO against Plasmodium yoelii sspNS. Type of test: functional.
In test [26] the test system is Plasmodium yoelii. The experiment in a line: Effective subcutaneous dose ED90 against Plasmodium yoelii sspNS. Type of test: functional. The note with it: Plasmodium yoelii, sc; read-out: ED90.
The test system of test [27] is Plasmodium berghei. Put plainly: Effective dose ED90 against Plasmodium berghei N in mice (Mus musculus) malaria model after subcutaneous dose. The note with it: sc.
The subject of test [28] is Plasmodium berghei. The description is as §4. The class given is functional. Particulars: sc. The essentials: (§5)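 Peters' 4-day test: two batches of five male random-bred Swiss albino mice (18-22 g) were inoculated i.v. with 2 × 10⁶ P. berghei N-parasitized RBC. Drug was given once daily for four consecutive days. Compounds were dissolved in DMSO, then diluted in water for subcutaneous or oral dosing. Parasitemia was read the day after the last treatment.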

In test [29] the test system is Plasmodium yoelii. Put plainly: Effective subcutaneous dose ED50 against Plasmodium yoelii sspNS. The note with it: sc. The class given is functional.
Test [30] has as its system Plasmodium falciparum. Put plainly: Inhibitory activity against Plasmodium falciparum NF54. Type of test: functional, organism-based.
Test [31] relates to Plasmodium berghei. Put plainly: Effective dose against Plasmodium berghei N in mice (Mus musculus) malaria model after subcutaneous administration. The class given is functional. The note with it: sc. A digest of the protocol:
as §5

The test system of test [32] is Plasmodium berghei. Put plainly: Effective dose ED50 against Plasmodium berghei N and Plasmodium species infected mice (Mus musculus) after peroral dose. The note with it: po. The class given is functional. The essentials:
as §5

The test system of test [33] is Plasmodium berghei. The description is as §3. The class given is functional. Particulars: po. A digest of the protocol:
as §5
This is another data set of the same source.

The subject of test [34] is Plasmodium berghei. The experiment in a line: Effective dose Plasmodium berghei N in mice (Mus musculus) malaria model after subcutaneous administration. Type of test: functional. Particulars: sc. A digest of the protocol: as §5
The mark [35] stands for this setting: Plasmodium berghei, sc, read-out: ED50.
The mark [36] stands for this setting: Plasmodium berghei, po, read-out: ED50.

Regarding `C[C@@H]1CC[C@H]2[C@@H](CCCC(F)(F)F)CO[C@@H]3OC4(C)CC[C@@H]1[C@]32OO4` (single isomer, unassigned), the Activity in [1] is recorded as 0.3%; in test [6] it was 6.5%. In [2], this molecule had an ED50 of more than 10 mg/kg. In test [2], this molecule gave an ED90 of more than 10 mg/kg. The IC50 came to 12.5 ng/mL (≈ 0.0342 µM) in [3] and 8.87 ng/mL (≈ 0.0243 µM) in [5]. Besides, the NA entry in test [4] was “inactive”.

Regarding `C[C@@H]1CC[C@H]2[C@@H](CCCc3ccc(Cl)c(Cl)c3)CO[C@@H]3OC4(C)CC[C@@H]1[C@]32OO4` (single isomer, unassigned), the Activity is on record as 5 in test [7]; 0 in [8]; 5 in test [9]; 5 in test [10]; 0 in [11]; 5 in test [12].

For the molecule `C[C@@H]1CC[C@H]2[C@@H](CCCc3ccc(F)cc3)CO[C@@H]3OC4(C)CC[C@@H]1[C@]32OO4` (single isomer, unassigned), the Activity was 5 in test [7]; 0 in test [8]; 5 in test [9]; 5 in test [10]; 1 in test [11]; 5 in [12].

As for `C[C@@H]1CC[C@H]2[C@@H](CCCc3cc(F)cc(F)c3)CO[C@@H]3OC4(C)CC[C@@H]1[C@]32OO4` (single isomer, unassigned), the ED50 is 1.3 mg/kg in test [13] (setting [35]), 2.3 mg/kg in test [16] and 2.2 mg/kg in test [17]. Further, the ED90 in test [14] stood at 5.7 mg/kg; in [15], 7.5 mg/kg; in [18], 2 mg/kg; in test [20] it was 6.5 mg/kg. In addition, the values for the 50% inhibitory concentration (IC50) in test [3], in [5] and in test [19] were 0.82 ng/mL (≈ 0.00201 µM), 6.5 ng/mL (≈ 0.0159 µM) and 3.2 ng/mL (≈ 0.00783 µM), respectively.

`C[C@@H]1CC[C@H]2[C@@H](CCCc3cc(C(F)(F)F)cc(C(F)(F)F)c3)CO[C@@H]3OC4(C)CC[C@@H]1[C@]32OO4` (single isomer, unassigned): the ED50 was 2.6 mg/kg in test [21] (setting [36]), 0.9 mg/kg in test [13] (setting [35]), 4.2 mg/kg in test [23] and 1.5 mg/kg in test [25]. The ED90 in [22] was found to be 3.6 mg/kg; in test [14], 5 mg/kg; in [18], 1.7 mg/kg; in [24] it was 12 mg/kg. The IC50 in [3] was found to be 0.78 ng/mL (≈ 0.00153 µM); in test [5], 7.11 ng/mL (≈ 0.014 µM); in [19] it was 4.06 ng/mL (≈ 0.00798 µM).

Take `C[C@@H]1CC[C@H]2[C@@H](C)C(=O)O[C@@H]3O[C@@]4(C)CC[C@@H]1[C@]32OO4` [ARTEMISININ]: the Activity in [7] is on record as 0; in test [8], 0; in test [9] it was 0; in test [10], 5; in test [11], 0; in test [12], 3.

For the molecule `CCN(CC)CCCC(C)Nc1ccnc2cc(Cl)ccc12` (stereo unspecified) [CHLOROQUINE], the median effective dose (ED50) was determined as 1.5 mg/kg in test [13] (setting [35]) and 1.6 mg/kg in test [29]. The ED90 was determined as 28 mg/kg in [26], 1.8 mg/kg in test [27], 3.4 mg/kg in [28] and 3 mg/kg in test [18].

For the molecule `C=C[C@H]1CN2CC[C@H]1C[C@H]2[C@H](O)c1ccnc2ccc(OC)cc12` [QUININE], the ED50 in test [21] (setting [36]) was determined as 71 mg/kg; in [13] (setting [35]) it was 83 mg/kg. The results for the ED90 in test [14] and in test [18] were 118 mg/kg and 1050 mg/kg, respectively. Further, the values for the IC50 in [30], in test [3] and in [5] were 9.08 ng/mL (≈ 0.028 µM), 160 ng/mL (≈ 0.492 µM) and 150 ng/mL (≈ 0.462 µM), respectively.

`C[C@H]1[C@H](OC(=O)CCC(=O)[O-])O[C@@H]2O[C@@]3(C)CC[C@H]4[C@H](C)CC[C@@H]1[C@@]24OO3.[Na+]` [SODIUM ARESUNATE]: the ED90 in test [31], in test [32] and in [33] was more than 10 mg/kg throughout. Also, the 50% effective dose (ED50) in test [21] is 1.6 mg/kg; in [21] (setting [36]) it was 2.4 mg/kg; in [13], 0.8 mg/kg and 1.8 mg/kg; in test [34], more than 10 mg/kg.
